Residue numbers refer to the chain shown, from its start.
Experiments:
Details in all cases: stereoisomer not certain
[1] = test system: T1, O5AN1
T1 sequence (whole entry): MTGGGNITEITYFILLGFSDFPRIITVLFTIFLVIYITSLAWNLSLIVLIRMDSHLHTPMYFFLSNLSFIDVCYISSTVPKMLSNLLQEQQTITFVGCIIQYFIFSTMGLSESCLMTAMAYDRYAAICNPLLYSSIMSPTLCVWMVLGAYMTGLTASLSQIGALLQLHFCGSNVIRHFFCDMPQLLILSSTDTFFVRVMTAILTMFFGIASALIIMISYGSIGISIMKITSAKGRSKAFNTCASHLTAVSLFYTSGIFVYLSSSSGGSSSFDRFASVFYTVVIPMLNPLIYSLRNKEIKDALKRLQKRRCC
In short: (§1)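 Transient luciferase assays in mammalian cell lines were common, though methods varied by source. The values come from published papers and their supplementary material, with extra details from the original authors when needed. Responsive refers to a measured signal the original authors judged statistically different from baseline, and non-responsive (inactive) to the remainder.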

[2] = target: T2, OR10A2 (Homo sapiens) (UniProt Q9H208)
T2 sequence (whole entry): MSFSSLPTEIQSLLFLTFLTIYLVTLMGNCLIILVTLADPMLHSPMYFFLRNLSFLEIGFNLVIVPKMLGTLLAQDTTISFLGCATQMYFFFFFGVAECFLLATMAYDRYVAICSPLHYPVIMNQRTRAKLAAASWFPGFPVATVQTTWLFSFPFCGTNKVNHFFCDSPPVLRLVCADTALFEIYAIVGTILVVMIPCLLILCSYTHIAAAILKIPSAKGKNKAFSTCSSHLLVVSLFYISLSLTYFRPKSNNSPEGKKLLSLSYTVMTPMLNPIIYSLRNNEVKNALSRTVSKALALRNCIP
In short: as §1

[3] = test system: T3, O56A4 I247V
T3 sequence (whole entry): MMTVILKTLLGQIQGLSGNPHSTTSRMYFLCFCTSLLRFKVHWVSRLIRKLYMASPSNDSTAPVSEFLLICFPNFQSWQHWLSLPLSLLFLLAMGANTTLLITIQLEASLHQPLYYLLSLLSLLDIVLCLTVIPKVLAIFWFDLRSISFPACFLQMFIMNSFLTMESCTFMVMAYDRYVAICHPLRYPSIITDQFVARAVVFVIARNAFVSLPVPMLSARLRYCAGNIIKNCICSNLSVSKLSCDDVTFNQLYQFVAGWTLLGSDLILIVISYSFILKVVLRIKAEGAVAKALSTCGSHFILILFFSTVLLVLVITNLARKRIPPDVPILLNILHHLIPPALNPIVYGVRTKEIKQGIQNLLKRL
In short: as §1

[4] = test system: T4, O56A4
T4 sequence (whole entry): T3 sequence (whole entry) with V247I
In short: as §1

[5] = test system: T5, O56A5 V104L
T5 sequence (whole entry): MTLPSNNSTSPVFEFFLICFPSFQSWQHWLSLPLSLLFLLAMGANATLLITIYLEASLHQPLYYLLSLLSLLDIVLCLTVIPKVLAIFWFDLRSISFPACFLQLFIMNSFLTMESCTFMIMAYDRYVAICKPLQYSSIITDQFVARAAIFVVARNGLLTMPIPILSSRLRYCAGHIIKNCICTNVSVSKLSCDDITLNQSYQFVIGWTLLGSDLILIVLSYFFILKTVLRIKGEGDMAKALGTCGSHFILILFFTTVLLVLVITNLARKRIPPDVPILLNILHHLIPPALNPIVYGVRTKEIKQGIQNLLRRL
In short: as §1

[6] = test system: T6, O56B1 C106R L214F
T6 sequence (whole entry): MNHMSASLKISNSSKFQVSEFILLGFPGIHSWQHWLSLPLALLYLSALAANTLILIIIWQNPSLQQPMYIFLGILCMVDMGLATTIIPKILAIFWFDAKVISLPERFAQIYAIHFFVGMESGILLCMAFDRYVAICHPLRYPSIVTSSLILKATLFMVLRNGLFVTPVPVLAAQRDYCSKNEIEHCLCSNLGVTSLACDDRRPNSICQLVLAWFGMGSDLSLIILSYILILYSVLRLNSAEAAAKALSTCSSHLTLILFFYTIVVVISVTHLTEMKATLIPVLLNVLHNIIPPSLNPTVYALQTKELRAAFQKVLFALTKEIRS
In short: as §1

[7] = test system: T7, O56B1 L214F
T7 sequence (whole entry): T6 sequence (whole entry) with R106C
In short: as §1

[8] = test system: T8, O56B4
T8 sequence (whole entry): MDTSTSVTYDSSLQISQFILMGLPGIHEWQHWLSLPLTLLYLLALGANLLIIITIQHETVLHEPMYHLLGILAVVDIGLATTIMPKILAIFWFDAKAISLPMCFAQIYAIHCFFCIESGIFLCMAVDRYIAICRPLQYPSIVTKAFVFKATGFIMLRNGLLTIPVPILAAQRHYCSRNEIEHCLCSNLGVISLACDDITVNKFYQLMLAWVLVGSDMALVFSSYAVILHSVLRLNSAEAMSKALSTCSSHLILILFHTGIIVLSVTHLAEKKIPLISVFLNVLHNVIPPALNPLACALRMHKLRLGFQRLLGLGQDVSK
In short: as §1

[9] = test system: T9, O5AC2
T9 sequence (whole entry): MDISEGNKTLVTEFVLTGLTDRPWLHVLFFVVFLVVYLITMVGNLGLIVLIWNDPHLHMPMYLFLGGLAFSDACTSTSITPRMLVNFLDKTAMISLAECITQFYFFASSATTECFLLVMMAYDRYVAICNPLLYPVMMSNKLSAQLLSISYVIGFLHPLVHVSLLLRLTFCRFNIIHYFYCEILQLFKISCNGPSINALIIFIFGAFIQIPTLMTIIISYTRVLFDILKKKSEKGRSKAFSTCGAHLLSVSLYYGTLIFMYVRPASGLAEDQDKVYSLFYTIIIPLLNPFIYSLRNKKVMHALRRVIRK
In short: as §1

[10] = test system: T10, O5AK2 M92I
T10 sequence (whole entry): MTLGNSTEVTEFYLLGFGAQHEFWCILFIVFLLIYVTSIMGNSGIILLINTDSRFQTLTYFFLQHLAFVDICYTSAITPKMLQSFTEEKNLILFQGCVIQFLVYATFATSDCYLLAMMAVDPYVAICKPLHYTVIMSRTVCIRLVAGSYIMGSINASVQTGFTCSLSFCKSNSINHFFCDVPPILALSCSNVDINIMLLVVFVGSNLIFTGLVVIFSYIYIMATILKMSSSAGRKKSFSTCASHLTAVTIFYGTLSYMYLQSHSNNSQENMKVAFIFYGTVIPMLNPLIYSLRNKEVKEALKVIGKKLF
In short: as §1

[11] = test system: T11, O5AN1 C142Y L289F
T11 sequence (whole entry): T1 sequence (whole entry) with T26K, C142Y, S159F, S190C, R197Q, I214V, S221Y, L289F, R309K
In short: as §1

[12] = test system: T12, O5AN1 L289F
T12 sequence (whole entry): T1 sequence (whole entry) with T26K, S159F, S190C, R197Q, I214V, S221Y, L289F, R309K
In short: as §1

[13] = test system: T13, O5AP2 A105T
T13 sequence (whole entry): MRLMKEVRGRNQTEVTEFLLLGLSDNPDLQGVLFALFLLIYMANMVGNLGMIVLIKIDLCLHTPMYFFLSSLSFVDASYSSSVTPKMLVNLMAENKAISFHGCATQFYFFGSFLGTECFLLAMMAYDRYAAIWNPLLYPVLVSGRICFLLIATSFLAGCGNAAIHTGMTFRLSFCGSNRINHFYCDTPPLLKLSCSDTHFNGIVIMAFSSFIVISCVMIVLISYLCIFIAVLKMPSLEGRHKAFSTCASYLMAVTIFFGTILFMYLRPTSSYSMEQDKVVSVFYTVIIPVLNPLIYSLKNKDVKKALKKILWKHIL
In short: as §1

[14] = test system: T14, O5AU1
T14 sequence (whole entry): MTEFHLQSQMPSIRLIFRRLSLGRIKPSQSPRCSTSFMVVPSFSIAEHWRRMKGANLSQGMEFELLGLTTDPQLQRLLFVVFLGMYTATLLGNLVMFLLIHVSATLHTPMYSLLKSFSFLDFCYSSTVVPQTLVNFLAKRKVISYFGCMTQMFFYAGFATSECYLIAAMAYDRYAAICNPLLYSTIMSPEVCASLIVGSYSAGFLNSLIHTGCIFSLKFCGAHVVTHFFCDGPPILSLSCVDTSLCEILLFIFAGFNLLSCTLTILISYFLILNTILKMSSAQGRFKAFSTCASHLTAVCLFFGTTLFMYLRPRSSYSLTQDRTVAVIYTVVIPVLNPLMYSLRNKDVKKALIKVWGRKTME
In short: as §1

[15] = test system: T15, O5H14
T15 sequence (whole entry): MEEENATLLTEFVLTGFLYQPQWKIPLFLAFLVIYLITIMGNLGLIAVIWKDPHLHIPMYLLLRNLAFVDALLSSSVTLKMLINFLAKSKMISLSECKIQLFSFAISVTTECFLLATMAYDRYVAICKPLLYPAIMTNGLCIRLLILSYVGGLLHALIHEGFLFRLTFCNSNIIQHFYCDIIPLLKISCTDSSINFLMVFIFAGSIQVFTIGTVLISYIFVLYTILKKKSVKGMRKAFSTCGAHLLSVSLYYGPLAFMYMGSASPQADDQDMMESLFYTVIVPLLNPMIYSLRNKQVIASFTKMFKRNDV
In short: as §1

[16] = test system: T16, O5H15 V108I S148T T167S
T16 sequence (whole entry): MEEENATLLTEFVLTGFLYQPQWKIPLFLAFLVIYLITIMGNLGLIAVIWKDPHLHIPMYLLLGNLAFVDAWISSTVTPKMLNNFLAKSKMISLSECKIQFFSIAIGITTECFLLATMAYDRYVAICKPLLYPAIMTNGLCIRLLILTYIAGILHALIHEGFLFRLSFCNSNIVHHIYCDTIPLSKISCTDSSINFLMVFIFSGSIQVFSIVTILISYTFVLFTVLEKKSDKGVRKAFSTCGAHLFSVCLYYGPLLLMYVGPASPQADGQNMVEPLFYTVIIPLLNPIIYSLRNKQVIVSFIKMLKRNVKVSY
In short: as §1

[17] = test system: T17, O6C65 T222A
T17 sequence (whole entry): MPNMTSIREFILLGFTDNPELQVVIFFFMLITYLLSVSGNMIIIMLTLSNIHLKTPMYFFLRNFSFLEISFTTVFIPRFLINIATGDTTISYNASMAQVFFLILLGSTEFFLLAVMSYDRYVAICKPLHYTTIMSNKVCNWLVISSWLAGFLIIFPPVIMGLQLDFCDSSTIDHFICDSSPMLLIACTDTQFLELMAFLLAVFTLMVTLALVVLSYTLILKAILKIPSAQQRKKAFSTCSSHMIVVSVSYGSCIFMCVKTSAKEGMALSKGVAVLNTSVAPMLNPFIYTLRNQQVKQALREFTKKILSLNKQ
In short: as §1

[18] = test system: T18, O6C70 L181P
T18 sequence (whole entry): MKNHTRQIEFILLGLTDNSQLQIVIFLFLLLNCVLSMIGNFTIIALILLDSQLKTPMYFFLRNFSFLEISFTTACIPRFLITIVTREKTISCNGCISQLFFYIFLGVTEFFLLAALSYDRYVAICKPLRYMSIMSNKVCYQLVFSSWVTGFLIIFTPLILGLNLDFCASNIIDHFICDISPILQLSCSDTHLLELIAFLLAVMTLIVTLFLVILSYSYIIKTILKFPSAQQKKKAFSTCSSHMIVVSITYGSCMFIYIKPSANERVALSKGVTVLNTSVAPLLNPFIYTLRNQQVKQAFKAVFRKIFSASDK
In short: as §1

[19] = test system: T19, O7E24 S193F P242S
T19 sequence (whole entry): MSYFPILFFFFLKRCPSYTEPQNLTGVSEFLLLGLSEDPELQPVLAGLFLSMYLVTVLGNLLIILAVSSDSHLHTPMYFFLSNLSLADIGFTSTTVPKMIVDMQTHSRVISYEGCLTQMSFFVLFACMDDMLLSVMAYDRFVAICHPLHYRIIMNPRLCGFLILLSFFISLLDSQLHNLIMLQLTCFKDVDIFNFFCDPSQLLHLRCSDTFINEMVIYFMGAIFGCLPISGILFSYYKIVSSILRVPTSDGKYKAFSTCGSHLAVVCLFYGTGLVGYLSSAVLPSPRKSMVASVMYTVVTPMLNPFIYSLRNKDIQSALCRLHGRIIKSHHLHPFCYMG
In short: as §1

[20] = test system: T20, O7E24
T20 sequence (whole entry): T19 sequence (whole entry) with F193S
In short: as §1

Measured: odorant receptor agonist call;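 also: active if original authors judged signal statistically different from baseline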

O=C1C=CCCCCCCCCCCCCO1
inactive: [1]

CC1CCCCCCCCCCCCC(=O)C1 (stereo unspecified)
inactive: [2]
active: [1]

CCCCCC(=O)C(C)C(C)=O (stereo unspecified)
inactive: [2]

CCC1OC(C)=C(O)C1=O (stereo unspecified)
not listed: [1]
inactive: all other assays above

OC1CCCCCCCCCCCCCC1
active: [1]

C1CCCCCCCCCCCCCC1
inactive: [1]

CC(CO)CS (stereo unspecified)
inactive: [2]

CCC1OC(=O)C(O)=C1C (stereo unspecified)
not listed: [1]
inactive: all other assays above

O=C1CCCCCCCCC1
inactive: [1]
